Assay results: ChEMBL document CHEMBL5365542, “Difluoromethyl-1,3,4-oxadiazoles Are Selective, Mechanism-Based, and Essentially Irreversible Inhibitors of Histone Deacetylase 6” (J Med Chem, 2023)

How the values were obtained:
[1] = molecular target: T1, Protein deacetylase HDAC6 (Homo sapiens) (UniProt Q9UBN7); assay: (§1) Inhibition of N-terminal GST tagged human recombinant HDAC6 (1 to 1215 residues) expressed in Sf9 insect cells using Z-Lys(Ac)-AMC as fluorogenic substrate at 10 uM preincubated for 60 mins followed by substrate addition and measured after 90 mins by microplate reader analysis relative to control; details: time 150.0 min
T1 sequence (whole entry): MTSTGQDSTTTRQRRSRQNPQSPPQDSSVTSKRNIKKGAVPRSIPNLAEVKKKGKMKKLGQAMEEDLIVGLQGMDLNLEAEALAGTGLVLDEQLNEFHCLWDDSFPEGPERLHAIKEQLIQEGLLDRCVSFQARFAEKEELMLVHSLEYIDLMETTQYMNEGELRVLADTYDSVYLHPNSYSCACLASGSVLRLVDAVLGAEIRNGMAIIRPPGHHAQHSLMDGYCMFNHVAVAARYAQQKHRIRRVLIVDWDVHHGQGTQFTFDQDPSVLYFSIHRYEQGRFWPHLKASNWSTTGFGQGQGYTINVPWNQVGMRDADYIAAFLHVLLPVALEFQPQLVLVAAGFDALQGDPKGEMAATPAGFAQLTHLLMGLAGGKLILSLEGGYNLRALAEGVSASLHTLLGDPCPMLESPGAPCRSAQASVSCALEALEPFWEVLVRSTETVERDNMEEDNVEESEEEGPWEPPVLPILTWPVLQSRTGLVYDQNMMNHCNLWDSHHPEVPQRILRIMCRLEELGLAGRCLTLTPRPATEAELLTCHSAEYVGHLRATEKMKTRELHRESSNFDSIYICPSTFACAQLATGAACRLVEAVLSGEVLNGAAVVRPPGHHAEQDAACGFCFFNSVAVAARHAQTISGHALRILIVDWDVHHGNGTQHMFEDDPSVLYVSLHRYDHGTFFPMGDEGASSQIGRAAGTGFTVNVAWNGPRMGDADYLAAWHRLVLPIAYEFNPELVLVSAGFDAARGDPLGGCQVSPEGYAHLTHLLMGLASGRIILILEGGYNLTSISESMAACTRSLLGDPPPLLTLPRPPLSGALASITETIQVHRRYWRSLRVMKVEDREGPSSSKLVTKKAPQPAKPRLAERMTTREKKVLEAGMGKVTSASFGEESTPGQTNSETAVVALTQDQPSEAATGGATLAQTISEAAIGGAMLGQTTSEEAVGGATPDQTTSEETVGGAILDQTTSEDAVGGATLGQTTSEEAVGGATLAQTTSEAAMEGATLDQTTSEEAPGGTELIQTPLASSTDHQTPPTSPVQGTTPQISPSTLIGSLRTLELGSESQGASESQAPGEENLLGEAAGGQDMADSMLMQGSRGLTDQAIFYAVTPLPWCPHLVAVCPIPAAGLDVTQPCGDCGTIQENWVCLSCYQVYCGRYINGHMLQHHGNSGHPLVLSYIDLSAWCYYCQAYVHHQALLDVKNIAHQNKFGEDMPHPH
Procedure, shortened: (§2)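 Human recombinant enzyme was preincubated with 3-fold inhibitor dilutions for 60 min at 25 °C in Tris-HCl pH 8.0 buffer with BSA. ZMAL (75 μM solution) was then added, and the mix was incubated 90 min at 37 °C (max 1% DMSO). Trypsin was added for 30 min at 37 °C, and fluorescence was read at ex 355/em 460. Tested at least twice in duplicate.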

[2] = molecular target: Histone deacetylase 4 (Homo sapiens) (UniProt P56524); assay: as §1, with “GST-tagged/C-terminal His-tagged” for “GST tagged”, “HDAC4 (627” for “recombinant HDAC6 (1”, “1084” for “1215”, “Boc-Lys(Tfa)-AMC” for “Z-Lys(Ac)-AMC”; details: time 150.0 min
Procedure, shortened: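 Recombinant human HDAC4 was preincubated with inhibitor for 60 min at 25 °C in Tris-HCl pH 8.0/BSA buffer. Boc-Lys(Tfa)-AMC (42.86 μM solution) was then added for 90 min at 37 °C, followed by trypsin for 30 min at 37 °C. Fluorescence was read at ex 355/em 460. Tested at least twice in duplicate.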

[3] = molecular target: Histone deacetylase 3/Nuclear receptor corepressor 2 (HDAC3/NCoR2) (Homo sapiens) (UniProt O15379+Q9Y618); assay: as §1, with “C-terminal His-tagged human HDAC3 (1 to 428 residues)/N-terminal” for “N-terminal”, “NcoR2 (395” for “recombinant HDAC6 (1”, “489” for “1215”; details: time 150.0 min; procedure, shortened: as §2
[4] = molecular target: Histone deacetylase 1 (Homo sapiens) (UniProt Q13547); assay: as §1, with “C-terminal 6His/FLAG” for “N-terminal GST”, “HDAC1” for “HDAC6”, “482” for “1215”, “residues) […]” for “residues)”; details: time 150.0 min; procedure, shortened: as §2
[5] = molecular target: Histone deacetylase 2 (Homo sapiens) (UniProt Q92769); assay: Inhibition of C-terminal 6His-tagged human recombinant HDAC2 (1 to 488 residues) expressed in Sf9 insect cells using Z-Lys(Ac)-AMC as fluorogenic substrate at 10 uM preincubated for 60 mins followed by substrate addition and measured after 90 mins by microplate reader analysis relative to control; details: time 150.0 min; procedure, shortened: as §2
[6] = molecular target: T2, Protein deacetylase HDAC6 (Homo sapiens, UniProt Q9UBN7); assay: Inhibition of N-terminal GST tagged human recombinant HDAC6 (1 to 1215 residues) expressed in Sf9 insect cells using Z-Lys(Ac)-AMC as fluorogenic substrate preincubated for 60 mins followed by substrate addition and measured after 90 mins by microplate reader analysis
T2 sequence (Q9UBN7 whole entry): T1 sequence (whole entry)

Sequence of Histone deacetylase 2 (Homo sapiens) (Q92769 whole entry, the tested form may be a part): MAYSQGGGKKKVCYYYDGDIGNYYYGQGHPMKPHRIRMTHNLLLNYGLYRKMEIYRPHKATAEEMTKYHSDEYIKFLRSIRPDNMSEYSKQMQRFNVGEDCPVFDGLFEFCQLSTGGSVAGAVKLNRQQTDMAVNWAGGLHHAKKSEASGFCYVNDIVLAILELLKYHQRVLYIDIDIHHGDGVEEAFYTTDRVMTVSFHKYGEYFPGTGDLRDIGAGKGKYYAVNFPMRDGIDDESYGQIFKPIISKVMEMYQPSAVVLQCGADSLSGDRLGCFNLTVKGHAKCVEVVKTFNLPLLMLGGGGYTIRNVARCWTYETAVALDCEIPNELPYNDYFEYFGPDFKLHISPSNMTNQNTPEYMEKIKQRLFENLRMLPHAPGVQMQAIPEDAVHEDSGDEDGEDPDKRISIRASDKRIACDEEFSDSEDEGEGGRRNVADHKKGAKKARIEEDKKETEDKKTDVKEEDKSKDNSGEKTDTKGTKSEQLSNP
Sequence of Histone deacetylase 1 (Homo sapiens) (Q13547 whole entry, the tested form may be a part): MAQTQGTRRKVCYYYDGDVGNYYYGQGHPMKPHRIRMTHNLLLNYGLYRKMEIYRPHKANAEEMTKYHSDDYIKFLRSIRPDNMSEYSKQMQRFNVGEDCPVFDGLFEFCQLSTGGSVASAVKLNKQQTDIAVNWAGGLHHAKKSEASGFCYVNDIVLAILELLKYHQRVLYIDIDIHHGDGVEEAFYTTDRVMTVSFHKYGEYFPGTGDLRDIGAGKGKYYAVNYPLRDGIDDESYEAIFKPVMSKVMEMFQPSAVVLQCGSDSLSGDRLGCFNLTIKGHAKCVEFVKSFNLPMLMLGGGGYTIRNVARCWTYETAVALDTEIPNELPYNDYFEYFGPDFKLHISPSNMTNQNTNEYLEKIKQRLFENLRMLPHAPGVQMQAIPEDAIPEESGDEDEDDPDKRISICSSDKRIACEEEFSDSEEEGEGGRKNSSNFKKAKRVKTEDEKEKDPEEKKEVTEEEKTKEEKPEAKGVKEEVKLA
Sequence of Histone deacetylase 4 (Homo sapiens) (P56524 whole entry): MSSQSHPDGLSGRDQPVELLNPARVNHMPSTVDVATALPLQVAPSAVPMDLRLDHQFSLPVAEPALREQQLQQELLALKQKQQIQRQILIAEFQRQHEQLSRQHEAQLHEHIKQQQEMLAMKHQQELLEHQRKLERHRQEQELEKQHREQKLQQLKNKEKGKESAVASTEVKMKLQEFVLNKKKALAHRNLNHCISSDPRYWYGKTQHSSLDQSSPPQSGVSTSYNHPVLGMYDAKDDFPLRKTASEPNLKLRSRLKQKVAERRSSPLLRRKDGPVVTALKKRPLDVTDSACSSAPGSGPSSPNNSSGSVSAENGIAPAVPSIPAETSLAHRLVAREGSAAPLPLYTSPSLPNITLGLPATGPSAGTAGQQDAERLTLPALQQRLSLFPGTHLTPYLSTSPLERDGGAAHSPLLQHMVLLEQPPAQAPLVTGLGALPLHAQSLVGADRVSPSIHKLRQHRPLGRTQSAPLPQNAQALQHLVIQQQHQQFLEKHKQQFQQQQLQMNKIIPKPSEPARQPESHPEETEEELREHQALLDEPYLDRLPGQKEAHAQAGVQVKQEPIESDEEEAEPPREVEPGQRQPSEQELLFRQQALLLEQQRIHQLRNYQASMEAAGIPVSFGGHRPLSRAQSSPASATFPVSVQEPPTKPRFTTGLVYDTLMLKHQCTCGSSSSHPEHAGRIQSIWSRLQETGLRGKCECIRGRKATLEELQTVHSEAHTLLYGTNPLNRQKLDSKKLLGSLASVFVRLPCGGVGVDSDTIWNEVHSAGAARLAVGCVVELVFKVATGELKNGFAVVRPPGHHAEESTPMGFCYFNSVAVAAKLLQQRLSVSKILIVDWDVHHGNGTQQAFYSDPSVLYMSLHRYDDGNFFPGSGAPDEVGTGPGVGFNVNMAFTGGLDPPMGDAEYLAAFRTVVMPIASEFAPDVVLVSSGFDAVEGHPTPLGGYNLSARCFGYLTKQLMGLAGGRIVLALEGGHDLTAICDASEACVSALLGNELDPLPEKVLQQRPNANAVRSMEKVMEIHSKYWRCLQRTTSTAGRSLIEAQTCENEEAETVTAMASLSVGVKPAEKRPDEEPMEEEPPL

SMILES | inhibition [1] [%] | inhibition [2] [%] | inhibition [3] [%] | inhibition [4] [%] | inhibition [5] [%] | IC50 [6] [µM]
O=C(NNC(=O)C(F)F)c1cnc(NCc2ccccc2)nc1 | < 15 | – | – | – | – | –
NNC(=O)c1cnc(NCc2ccccc2)nc1 | 30 | – | – | – | – | –
COc1ccc(CNc2ncc(-c3nnc(C(F)F)o3)cn2)cc1 | – | < 15 | < 15 | < 15 | < 15 | 0.337
CN(C)c1ccc(C(=O)N(CC(=O)NCc2ccccc2)Cc2ccc(-c3nnc(C(F)F)o3)cc2)cc1 | 27 | < 15 | < 15 | < 15 | < 15 | –
Cc1nnc(-c2cnc(NCc3ccccc3)nc2)o1 | < 15 | – | – | – | – | –
FCc1nnc(-c2cnc(NCc3ccccc3)nc2)o1 | 54 | – | – | – | – | –

Now from value to molecule:

inhibition [1] [%] | inhibition [2] [%] | inhibition [3] [%] | inhibition [4] [%] | inhibition [5] [%] | IC50 [6] [µM] | SMILES
56 | < 15 | < 15 | < 15 | < 15 | – | FC(F)c1nnc(-c2cncnc2)o1
75 | < 15 | < 15 | < 15 | < 15 | – | CCCCN(Cc1ccc(-c2nnc(C(F)F)o2)cc1)C(=O)c1ccccc1
76 | < 15 | < 15 | < 15 | < 15 | – | CCCCN(Cc1ccc(-c2nnc(C(F)F)o2)cc1)C(=O)Nc1ccccc1
39 | < 15 | < 15 | < 15 | < 15 | – | Cc1ccc(-c2nnc(C(F)F)o2)cn1
< 15 | < 15 | < 15 | < 15 | < 15 | – | FC(F)c1nnc(-c2ccccc2)o1
